Data taken from ChEMBL document CHEMBL4229573, “Discovery of Quinazolines That Activate SOS1-Mediated Nucleotide Exchange on RAS” (ACS Med Chem Lett, 2018).
The source made the active and inactive calls. The rule behind the calls is not given here.

Assays:
[1] = target: T1, Son of sevenless homolog 1 (Homo sapiens) (UniProt Q07889); experiment: Activation of SOS1 in human HeLa cells assessed as effect on ERK1/2 phosphorylation at T202/Y204 residue by measuring […] at 3.1 uM after 30 mins by Western blot analysis relative to control; assay type: cell-based
T1 sequence (whole entry): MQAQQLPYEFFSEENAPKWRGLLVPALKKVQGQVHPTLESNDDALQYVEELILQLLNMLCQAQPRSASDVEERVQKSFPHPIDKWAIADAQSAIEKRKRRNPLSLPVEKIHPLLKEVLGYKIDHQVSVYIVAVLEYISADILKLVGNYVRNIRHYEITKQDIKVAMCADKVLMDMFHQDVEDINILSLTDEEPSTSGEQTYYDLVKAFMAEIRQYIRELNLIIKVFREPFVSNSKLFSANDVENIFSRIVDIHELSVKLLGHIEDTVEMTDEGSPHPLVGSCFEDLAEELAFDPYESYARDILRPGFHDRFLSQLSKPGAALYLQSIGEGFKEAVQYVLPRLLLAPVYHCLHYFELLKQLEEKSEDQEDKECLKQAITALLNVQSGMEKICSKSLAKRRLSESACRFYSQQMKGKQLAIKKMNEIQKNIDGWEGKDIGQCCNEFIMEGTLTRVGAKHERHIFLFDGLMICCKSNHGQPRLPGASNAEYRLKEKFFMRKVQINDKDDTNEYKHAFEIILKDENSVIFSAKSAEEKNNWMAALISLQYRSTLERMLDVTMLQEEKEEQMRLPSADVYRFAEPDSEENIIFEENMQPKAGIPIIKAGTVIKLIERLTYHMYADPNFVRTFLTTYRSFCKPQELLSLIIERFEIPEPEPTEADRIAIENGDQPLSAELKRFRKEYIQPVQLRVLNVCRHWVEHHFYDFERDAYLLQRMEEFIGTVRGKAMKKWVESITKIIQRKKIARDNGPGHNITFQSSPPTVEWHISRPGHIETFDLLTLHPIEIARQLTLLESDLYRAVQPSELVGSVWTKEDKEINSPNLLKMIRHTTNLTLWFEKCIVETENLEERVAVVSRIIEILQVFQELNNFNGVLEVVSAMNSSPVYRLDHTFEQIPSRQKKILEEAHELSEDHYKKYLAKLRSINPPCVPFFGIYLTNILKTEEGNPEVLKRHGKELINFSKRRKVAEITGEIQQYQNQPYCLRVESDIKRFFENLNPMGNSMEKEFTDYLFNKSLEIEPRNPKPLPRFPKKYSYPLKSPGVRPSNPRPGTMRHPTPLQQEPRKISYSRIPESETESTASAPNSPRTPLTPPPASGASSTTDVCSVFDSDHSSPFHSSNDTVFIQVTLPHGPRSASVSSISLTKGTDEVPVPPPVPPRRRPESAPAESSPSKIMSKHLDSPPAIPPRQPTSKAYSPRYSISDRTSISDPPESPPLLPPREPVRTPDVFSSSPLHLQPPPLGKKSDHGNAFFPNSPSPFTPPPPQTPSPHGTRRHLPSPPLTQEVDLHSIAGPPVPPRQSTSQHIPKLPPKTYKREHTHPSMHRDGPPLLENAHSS
How it was run: (§1)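 HeLa cells treated for 30 min with compound at concentrations up to 100 μM. RAS-GTP and ERK1/2 phosphorylated at T202/Y204 were detected by blotting and quantified. EGF (50 ng/mL, 5 min) served as the positive control for pathway activation.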

[2] = target: T1, Son of sevenless homolog 1 (Homo sapiens); experiment: Activation of SOS1 in human HeLa cells assessed as effect on ERK1/2 phosphorylation at T202/Y204 residue by measuring […] at 100 uM after 30 mins by Western blot analysis relative to control
[3] = target: T1, Son of sevenless homolog 1 (Homo sapiens); experiment: Activation of SOS1 in human HeLa cells assessed as effect on ERK1/2 phosphorylation at T202/Y204 residue by measuring […] at 6.3 uM after 30 mins by Western blot analysis relative to control; assay type: cell-based; how it was run: as §1
[4] = target: T1, Son of sevenless homolog 1 (Homo sapiens); experiment: Activation of SOS1 in human HeLa cells assessed as effect on RAS-GTP levels by measuring […] at 6.3 uM after 30 mins by active RAS pull-down assay relative to control; assay type: cell-based; how it was run: as §1
[5] = target: T1, Son of sevenless homolog 1 (Homo sapiens); experiment: Activation of SOS1 in human HeLa cells assessed as effect on RAS-GTP levels by measuring […] at 12.5 uM after 30 mins by active RAS pull-down assay relative to control; assay type: cell-based; how it was run: as §1
[6] = target: T1, Son of sevenless homolog 1 (Homo sapiens); experiment: Activation of SOS1 in human HeLa cells assessed as effect on ERK1/2 phosphorylation at T202/Y204 residue by measuring […] at 50 uM after 30 mins by Western blot analysis relative to control; assay type: cell-based; how it was run: as §1
[7] = target: T1, Son of sevenless homolog 1 (Homo sapiens); experiment: Activation of SOS1 in human HeLa cells assessed as effect on RAS-GTP levels by measuring […] at 25 uM after 30 mins by active RAS pull-down assay relative to control; assay type: cell-based; how it was run: as §1
[8] = target: T1, Son of sevenless homolog 1 (Homo sapiens); experiment: Activation of SOS1 in human HeLa cells assessed as effect on RAS-GTP levels by measuring […] at 100 uM after 30 mins by active RAS pull-down assay relative to control; assay type: cell-based; how it was run: as §1
[9] = target: T1, Son of sevenless homolog 1 (Homo sapiens); experiment: Activation of SOS1 in human HeLa cells assessed as effect on RAS-GTP levels by measuring […] at 3.1 uM after 30 mins by active RAS pull-down assay relative to control; assay type: cell-based; how it was run: as §1
[10] = target: T1, Son of sevenless homolog 1 (Homo sapiens); experiment: Activation of SOS1 in human HeLa cells assessed as effect on ERK1/2 phosphorylation at T202/Y204 residue by measuring […] at 25 uM after 30 mins by Western blot analysis relative to control; assay type: cell-based; how it was run: as §1
[11] = target: T1, Son of sevenless homolog 1 (Homo sapiens); experiment: Activation of SOS1 in human HeLa cells assessed as effect on ERK1/2 phosphorylation at T202/Y204 residue by measuring […] at 12.5 uM after 30 mins by Western blot analysis relative to control; assay type: cell-based; how it was run: as §1
[12] = target: T1, Son of sevenless homolog 1 (Homo sapiens); experiment: Activation of SOS1 in human HeLa cells assessed as effect on RAS-GTP levels by measuring […] at 50 uM after 30 mins by active RAS pull-down assay relative to control; assay type: cell-based; how it was run: as §1
[13] = target: T1, Son of sevenless homolog 1 (Homo sapiens); experiment: Biphasic activity at SOS1 in human HeLa cells assessed as reduction in ERK1/2 T202/Y204 phosphorylation at 100 uM measured after 30 mins by Western blot analysis; assay type: cell-based; how it was run: as §1
[14] = target: Mitogen-activated protein kinase 1 (Homo sapiens) (UniProt P28482); experiment: Inhibition of human ERK2 using myelin basic protein as substrate measured in presence of [gamma33P]ATP
Sequence of Mitogen-activated protein kinase 1 (Homo sapiens) (P28482 whole entry): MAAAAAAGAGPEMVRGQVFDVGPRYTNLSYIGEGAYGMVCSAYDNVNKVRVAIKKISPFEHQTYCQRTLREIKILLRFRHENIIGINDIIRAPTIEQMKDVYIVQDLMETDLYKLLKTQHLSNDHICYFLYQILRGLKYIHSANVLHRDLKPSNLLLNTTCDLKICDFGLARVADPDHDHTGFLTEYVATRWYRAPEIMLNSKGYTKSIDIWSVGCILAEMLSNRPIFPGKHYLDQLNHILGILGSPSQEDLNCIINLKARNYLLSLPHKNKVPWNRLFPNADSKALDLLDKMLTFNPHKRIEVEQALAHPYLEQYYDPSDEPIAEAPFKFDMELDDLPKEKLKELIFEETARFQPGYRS

[15] = target: Mitogen-activated protein kinase 3 (Homo sapiens) (UniProt P27361); experiment: Inhibition of human ERK1 using myelin basic protein as substrate measured in presence of [gamma33P]ATP
Sequence of Mitogen-activated protein kinase 3 (Homo sapiens) (P27361 whole entry): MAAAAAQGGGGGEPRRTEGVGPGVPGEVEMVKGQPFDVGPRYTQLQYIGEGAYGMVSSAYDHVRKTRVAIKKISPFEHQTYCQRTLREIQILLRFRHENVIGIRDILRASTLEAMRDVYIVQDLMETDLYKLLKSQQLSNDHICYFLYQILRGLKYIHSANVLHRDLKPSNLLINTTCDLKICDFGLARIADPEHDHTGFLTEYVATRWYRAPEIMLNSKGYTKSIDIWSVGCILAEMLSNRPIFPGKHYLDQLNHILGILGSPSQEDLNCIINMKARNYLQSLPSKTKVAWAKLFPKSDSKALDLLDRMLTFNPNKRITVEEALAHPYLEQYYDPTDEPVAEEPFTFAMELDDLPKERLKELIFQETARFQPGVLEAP

| SMILES | fold change (FC) [1] | fold change (FC) [2] | fold change (FC) [3] | fold change (FC) [4] | fold change (FC) [5] | fold change (FC) [6] | fold change (FC) [7] | fold change (FC) [8] | fold change (FC) [9] | fold change (FC) [10] | fold change (FC) [11] | fold change (FC) [12] | Activity [13] | inhibition [14] | inhibition [15] |
| --- | --- | --- | --- | --- | --- | --- | --- | --- | --- | --- | --- | --- | --- | --- | --- |
| C[C@@H](Nc1nc(Nc2ccc(F)c(Cl)c2)nc2c(CCN)cccc12)C1CC1 | 1.11 | 0.44 | 1.82 | 1.64 | 0.97 | 1.18 | 1.58 | 1.66 | 1.22 | 1.87 | 1.59 | 1.61 |  |  |  |
| C[C@@H](Nc1nc(Nc2ccc(F)c(Cl)c2)nc2c(C3=CCNCC3)cccc12)C1CC1 | 1.43 | 0.58 | 1.29 | 1.08 | 1.72 | 1.16 | 1.6 | 1.51 | 1.41 | 1.98 | 1.98 | 1.56 |  |  |  |
| C[C@@H](Nc1nc(Nc2ccc(F)c(Cl)c2)nc2c(CN)cccc12)C1CC1 | 1.05 | 0.59 | 0.94 | 1.39 | 0.98 | 2.43 | 1.18 | 1.54 | 1.15 | 2.52 | 1.83 | 1.14 |  |  |  |
| C[C@@H](Nc1nc(Nc2ccc(F)c(Cl)c2)nc2ccccc12)C1CC1 | 1.16 | 4.01 | 1.03 | 0.85 | 0.53 | 3.68 | 0.69 | 1.39 | 0.95 | 1.61 | 1.67 | 1.26 |  | inactive | inactive |
| Clc1cc(Cl)cc(Nc2nc(NCc3ccco3)c3ccccc3n2)c1 |  |  |  |  |  |  |  |  |  |  |  |  | inactive |  |  |

Continued, values first:

| fold change (FC) [1] | fold change (FC) [2] | fold change (FC) [3] | fold change (FC) [4] | fold change (FC) [5] | fold change (FC) [6] | fold change (FC) [7] | fold change (FC) [8] | fold change (FC) [9] | fold change (FC) [10] | fold change (FC) [11] | fold change (FC) [12] | Activity [13] | inhibition [14] | inhibition [15] | SMILES |
| --- | --- | --- | --- | --- | --- | --- | --- | --- | --- | --- | --- | --- | --- | --- | --- |
|  |  |  |  |  |  |  |  |  |  |  |  | inactive |  |  | CC[C@H](Nc1nc(Nc2ccc(F)c(Cl)c2)nc2ccccc12)C1CC1 |
|  |  |  |  |  |  |  |  |  |  |  |  | inactive |  |  | C[C@@H](Nc1nc(Nc2ccc(F)c(Cl)c2)nc2ccccc12)C1CCC1 |
|  |  |  |  |  |  |  |  |  |  |  |  | inactive |  |  | CC(C)C[C@@H](Nc1nc(Nc2ccc(F)c(Cl)c2)nc2ccccc12)C1CC1 |
|  |  |  |  |  |  |  |  |  |  |  |  | inactive |  |  | CC[C@@H](Nc1nc(Nc2ccc(F)c(Cl)c2)nc2ccccc12)C1CCC1 |
